The record followed here is ChEMBL document CHEMBL1138014, “1-(2-Aminoethyl)-3-(arylsulfonyl)-1H-indoles as novel 5-HT6 receptor ligands” (Bioorg Med Chem Lett, 2004).

Common to all, as to type: cell-based
For assay [1], the target named is T1, 5-hydroxytryptamine receptor 6 (Homo sapiens, UniProt P50406). Nature of the assay: Inhibitory concentration against human 5-hydroxytryptamine 6 receptor transfected in HeLa cells in cAMP assay. An outline of the steps: (§1)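 Human 5-HT6 receptor stably transfected into HeLa cells. Cells were washed with Krebs buffer, then preincubated for 5 min at 37°C in Krebs with 500 µM IBMX. They were then exposed to test compound (0.1–10,000 nM) for 10 min at 37°C. The reaction was stopped with 0.5 M perchloric acid, and intracellular cAMP was measured by scintillation proximity radioimmunoassay.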
T1 sequence (P50406 whole entry): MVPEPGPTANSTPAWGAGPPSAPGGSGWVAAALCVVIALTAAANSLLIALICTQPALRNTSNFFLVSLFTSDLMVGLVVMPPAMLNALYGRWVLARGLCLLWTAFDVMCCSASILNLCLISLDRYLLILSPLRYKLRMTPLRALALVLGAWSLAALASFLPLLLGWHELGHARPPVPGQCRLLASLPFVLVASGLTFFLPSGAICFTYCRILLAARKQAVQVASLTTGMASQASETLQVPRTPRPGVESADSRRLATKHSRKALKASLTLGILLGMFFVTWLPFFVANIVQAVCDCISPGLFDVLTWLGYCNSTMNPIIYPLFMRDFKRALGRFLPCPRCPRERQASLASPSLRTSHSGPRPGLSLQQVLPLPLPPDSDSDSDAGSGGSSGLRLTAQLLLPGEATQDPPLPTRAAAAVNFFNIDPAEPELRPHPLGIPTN
For orientation: cAMP levels reflect the balance of adenylyl cyclase and phosphodiesterase activity.

Assay [2] addresses T1, 5-hydroxytryptamine receptor 6. Nature of the assay: Inhibitory potency against human 5-hydroxytryptamine 6 receptor transfected in HeLa cells in cAMP assay. The gist of the method: as §1
Assay [3] shares this target. The assay is described as follows: Binding affinity against human 5-hydroxytryptamine 6 receptor transfected in HeLa cells.
For assay [4] the target is unchanged. Nature of the assay: Percent inhibitory activity against human 5-hydroxytryptamine 6 receptor transfected in HeLa cells at 1 uM.

As to `COc1cccc2c(S(=O)(=O)c3ccccc3)cn(CCN(C)C)c12`, half-maximal inhibition in assay [1] (IC50) was put at 23 nM. Moreover, the Imax in assay [2] came to 80.5%.

`NCCc1cn(S(=O)(=O)c2ccccc2)c2ccccc12`: the Ki in assay [3] was 10.3 nM.

In turn, `CN(C)CCn1cc(S(=O)(=O)c2cccc3ccccc23)c2ccccc21` showed an IC50 in assay [1] of 47 nM. In assay [2], this compound displayed an Imax of 97%. In assay [3], this compound had a Ki of 3.7 nM.

`COc1ccc2c(S(=O)(=O)c3ccccc3)cn(CCN)c2c1` gave an inhibition in assay [4] of 78%.

`COc1ccc2c(c1)c(S(=O)(=O)c1ccccc1)cn2CCN1CCCCC1` showed an inhibition in assay [4] of 55%.

As to `COc1ccc2c(c1)c(S(=O)(=O)c1ccccc1)cn2CCN`, the inhibition in assay [4] amounted to 86%.

`CNCCn1cc(S(=O)(=O)c2cccc3ccccc23)c2ccccc21` gave an IC50 in assay [1] of 359 nM. The Imax in assay [2] turned out to be 97%. In assay [3], the affinity, expressed as Ki, was 5.7 nM.

`CNCCn1cc(S(=O)(=O)c2ccccc2)c2ccccc21` yielded a Ki in assay [3] of 15.5 nM.

In the case of `CN(C)CCn1cc(S(=O)(=O)c2ccccc2OC(F)(F)F)c2ccccc21`, half-maximal inhibition in assay [1] (IC50) was put at 792 nM. The compound further had an Imax in assay [2] of 100%.

Compound `CNCCc1cn(S(=O)(=O)c2ccccc2)c2ccccc12` yielded a Ki in assay [3] of 5 nM.

Compound `CN(C)CCn1cc(S(=O)(=O)c2ccccc2)c2ccc(C#N)cc21` came in with an inhibition in assay [4] of 42%.

In the case of `NCCn1cc(S(=O)(=O)c2ccccc2)c2cc(F)ccc21`, the affinity in assay [3] corresponds to a Ki of 27 nM.

Usually IC50 stands for the point on the concentration scale where inhibition reaches its midpoint. Broadly, the Ki is the dissociation constant of the complex between target and ligand, obtained from inhibition or displacement. Low readings indicate a stronger hold on the target, high ones a looser hold on the target. The term inhibition denotes how much of the control response was suppressed. A lower inhibition goes with a response near the control.
